Data reported in ChEMBL document CHEMBL4837210 (Eur J Med Chem, 2021).

Tests used:
Format in all cases: functional
[1] = tested on: Staphylococcus aureus; assay: Antibacterial activity against erythromycin-susceptible Staphylococcus aureus ATCC 25923 assessed as bacterial growth inhibition incubated for 24 hrs by CLSI protocol based broth microdilution method
[2] = tested on: Bacillus subtilis; assay: Antibacterial activity against penicillin-susceptible Bacillus subtilis ATCC 9372 assessed as bacterial growth inhibition incubated for 24 hrs by CLSI protocol based broth microdilution method
[3] = tested on: Streptococcus pyogenes; assay: Antibacterial activity against erythromycin-resistant Streptococcus pyogenes 2 assessed as bacterial growth inhibition incubated for 24 hrs by CLSI protocol based broth microdilution method
[4] = tested on: Bacillus pumilus; assay: Antibacterial activity against penicillin-susceptible Bacillus pumilus CMCC 63202 assessed as bacterial growth inhibition by broth dilution method; details: time 24 hrs
Outline: (§1)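 Broth microdilution in Mueller Hinton broth. A 0.5 McFarland suspension was diluted tenfold, giving an inoculum of 1.5 × 10⁷ cfu/mL. This was added to 2-fold serial compound dilutions from […]. Plates were incubated aerobically at 37 °C for 24 h. MIC was the lowest concentration with no visible turbidity.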

[5] = tested on: Streptococcus pyogenes; assay: Antibacterial activity against erythromycin-susceptible Streptococcus pyogenes clinical isolate 1 assessed as bacterial growth inhibition incubated for 24 hrs by CLSI protocol based broth microdilution method
[6] = tested on: Staphylococcus aureus; assay: Antibacterial activity against methicillin-resistant Staphylococcus aureus ATCC 43300 assessed as inhibition of bacterial growth by broth microdilution method; details: time 24 hrs
Outline: (§2)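 Broth microdilution MIC. A 0.5 McFarland suspension was diluted 10-fold and added at 1.5 × 10⁷ cfu/mL to 2-fold dilutions (0.125–64) in Mueller Hinton broth. Incubated aerobically 24 h at 37 °C. MIC was the lowest concentration with no visible turbidity.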

[7] = tested on: Escherichia coli; assay: Antibacterial activity against penicillin-susceptible Escherichia coli ATCC 25922 assessed as inhibition of bacterial growth measured by broth microdilution method; details: time 24 hrs; outline: as §1
[8] = tested on: Staphylococcus aureus; assay: Antibacterial activity against Staphylococcus aureus assessed as inhibition of bacterial growth measured by broth microdilution method; details: time 24 hrs; outline: as §1
[9] = tested on: Pseudomonas aeruginosa; assay: Antibacterial activity against penicillin-susceptible Pseudomonas aeruginosa ATCC27853 assessed as bacterial growth inhibition incubated for 24 hrs by CLSI protocol based broth microdilution method
[10] = tested on: Staphylococcus epidermidis; assay: Antibacterial activity against penicillin-resistant Staphylococcus epidermidis assessed as inhibition of bacterial growth measured by broth microdilution method; details: time 24 hrs
[11] = tested on: Staphylococcus aureus; assay: Antibacterial activity against penicillin-resistant Staphylococcus aureus assessed as inhibition of bacterial growth measured by broth microdilution method; details: time 24 hrs; outline: as §2

Compound | MIC [1] [µg/mL] | MIC [2] [µg/mL] | MIC [3] [µg/mL] | MIC [4] [µg/mL] | MIC [5] [µg/mL] | MIC [6] [µg/mL] | MIC [7] [µg/mL] | MIC [8] [µg/mL] | MIC [9] [µg/mL] | MIC [10] [µg/mL] | MIC [11] [µg/mL]
CCCCCCCNc1c2ccccc2[n+](C)c2ccccc12.[Cl-] | 16 | 32 | 32 | 32 | 16 | 32 | > 64 | 16 | > 64 | 32 | 16
CCc1ccc(-c2c3ccccc3[n+](C)c3ccccc23)cc1.[I-] | 0.25 | 2 | 4 | 4 | 2 | 16 | > 64 | 1 | > 64 | 32 | 64
COc1ccccc1C#Cc1c2ccccc2[n+](C)c2ccccc12.[I-] | 8 | 8 | 16 | 2 | 16 | 8 | > 64 | 4 | > 64 | 16 | 16
COc1cccc(-c2c3ccccc3[n+](C)c3ccccc23)c1.[I-] | 4 | 16 | 32 | 32 | 8 | > 64 | > 64 | 8 | > 64 | > 64 | > 64
C[n+]1c2ccccc2c(/C=C/c2ccc(-c3ccccc3)cc2)c2ccccc21.[I-] | 0.5 | 1 | 0.5 | 2 | 0.5 | 2 | 32 | 1 | > 64 | 2 | 4
C[n+]1c2ccccc2c(-c2cccc([N+](=O)[O-])c2)c2ccccc21.[I-] | 16 | 64 | 64 | > 64 | 16 | 64 | > 64 | 32 | > 64 | > 64 | > 64
COc1ccc(-c2c3ccccc3[n+](C)c3ccccc23)cc1.[I-] | 4 | 8 | 16 | 16 | 8 | > 64 | > 64 | 8 | > 64 | > 64 | > 64
CCCCCNc1c2ccccc2[n+](C)c2ccccc12.[Cl-] | > 64 | 64 | 32 | > 64 | 16 | > 64 | > 64 | > 64 | > 64 | 64 | 64
CCCc1ccc(-c2c3ccccc3[n+](C)c3ccccc23)cc1.[I-] | 0.25 | 1 | 4 | 2 | 1 | 4 | > 64 | 0.25 | > 64 | 8 | 16
C[n+]1c2ccccc2c(-c2ccc(OC(F)(F)F)cc2)c2ccccc21.[I-] | 0.5 | 4 | 4 | 8 | 1 | 2 | > 64 | 2 | > 64 | 32 | 64
CCCCc1ccc(/C=C/c2c3ccccc3[n+](C)c3ccccc23)cc1.[I-] | 1 | 1 | 0.5 | 0.5 | 0.5 | 8 | > 64 | 2 | > 64 | 2 | 8
C[n+]1c2ccccc2c(/C=C/c2ccccc2)c2ccccc21.[I-] | 0.5 | 1 | 0.5 | 2 | 0.25 | 4 | > 64 | 2 | > 64 | 8 | 8
Cc1ccc(-c2c3ccccc3[n+](C)c3ccccc23)cc1.[I-] | 1 | 4 | 16 | 8 | 4 | 64 | > 64 | 4 | > 64 | 64 | > 64
CCCCCCNc1c2ccccc2[n+](C)c2ccccc12.[Cl-] | 64 | 64 | 32 | 64 | 32 | 64 | > 64 | 64 | > 64 | 64 | 64
C[n+]1c2ccccc2c(/C=C/c2ccc(Cl)cc2)c2ccccc21.[I-] | 1 | 2 | 1 | 1 | 1 | 2 | > 64 | 2 | > 64 | 2 | 4
Cc1ccc(/C=C/c2c3ccccc3[n+](C)c3ccccc23)cc1.[I-] | 0.5 | 1 | 0.5 | 0.5 | 0.25 | 4 | 64 | 1 | > 64 | 2 | 8
CCOc1ccc(/C=C/c2c3ccccc3[n+](C)c3ccccc23)cc1.[I-] | 0.5 | 2 | 0.5 | 16 | < 0.125 | 2 | > 64 | 1 | > 64 | 4 | 8
COc1ccccc1/C=C/c1c2ccccc2[n+](C)c2ccccc12.[I-] | 0.25 | 1 | 0.5 | 2 | 0.25 | 4 | > 64 | 1 | > 64 | 8 | 16
COc1ccc(/C=C/c2c3ccccc3[n+](C)c3ccccc23)cc1OC.[I-] | 4 | 8 | 4 | 1 | 2 | 16 | > 64 | 8 | > 64 | 32 | 64
C[n+]1c2ccccc2c(C#Cc2ccccc2)c2ccccc21.[I-] | 2 | 2 | 8 | 8 | 4 | 2 | > 64 | 2 | > 64 | 4 | 4
C[n+]1c2ccccc2c(/C=C/c2ccc(Br)cc2)c2ccccc21.[I-] | 0.5 | 1 | 0.5 | 1 | 0.25 | 2 | 64 | 1 | > 64 | 2 | 4
C[n+]1c2ccccc2c(Nc2ccncn2)c2ccccc21.[Cl-] | 16 | 16 | > 64 | 64 | > 64 | 32 | > 64 | 32 | > 64 | > 64 | > 64
CCCOc1ccc(C#Cc2c3ccccc3[n+](C)c3ccccc23)cc1.[I-] | 4 | 4 | 16 | 4 | 16 | 4 | > 64 | 4 | > 64 | 8 | 16
COc1ccc(C#Cc2c3ccccc3[n+](C)c3ccccc23)cc1.[I-] | 4 | 4 | 16 | 4 | 16 | 8 | > 64 | 4 | > 64 | 16 | 16
CCc1ccc(/C=C/c2c3ccccc3[n+](C)c3ccccc23)cc1.[I-] | 0.5 | 1 | 1 | 1 | 0.5 | 2 | 64 | 1 | > 64 | 4 | 8
C[n+]1c2ccccc2c(-n2cccc2)c2ccccc21.[Cl-] | 32 | 64 | 64 | 64 | 16 | > 64 | > 64 | 64 | > 64 | > 64 | 64
